Laboratory results from the EternaBench riboswitch data.

Tested on: MS2 coat protein
Assay: apparent Kd, MS2 coat protein; higher = weaker binding; RNA-MaP array; FMN 200 µM where present
Summary of the method: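 In 100 mM Tris-HCl pH 7.5, 80 mM KCl, 4 mM MgCl2, BSA, DTT, yeast tRNA and Tween-20, SNAP-549-labelled MS2 coat protein was titrated from 0.7 or 1.5 nM, doubling to 3 µM, over designs transcribed by stalled E. coli RNA polymerase on Illumina sequencing-chip clusters. This was done first without ligand, then with ligand held constant. After green signal was normalised to red-channel RNA signal and control-cluster median Fmax, the apparent Kd was taken as the median of filtered per-cluster binding-curve fits.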

[1] = designed as: OFF switch for flavin mononucleotide, no ligand
[2] = ligand present: flavin mononucleotide, designed as: OFF switch for flavin mononucleotide
[3] = designed as: ON switch for flavin mononucleotide, no ligand
[4] = ligand present: flavin mononucleotide, designed as: ON switch for flavin mononucleotide

| Sequence | apparent Kd [1] | apparent Kd [2] | apparent Kd [3] | apparent Kd [4] |
| --- | --- | --- | --- | --- |
| AUGCUAUACGAAGGAUAUGGUUACAUGAGGAUCACCCAUGUAAUUUUUGUGAUCUUGUUUAAGUUCCAGAAGGUCGUAUAGCUA | 0.0422 µM | 0.156 µM | – | – |
| UCGUGUAUAGAGGAUAUAUUAUUUUUUUUAACAAUAGAAGGCUAAACAUGAGGAUCACCCAUGUAUUUUUUUUU | 0.0314 µM | 0.044 µM | – | – |
| UUGUCGCAUGUAGGAUAUGUAUGUUAUUAUCAUACAGAAGGACAUGAGGAUCACCCAUGUGUAUUAUUAUUAUAUGUUACAUAU | 0.0204 µM | 0.0198 µM | – | – |
| UUAGCAUACCGAGGAUAUUCAUAUAAUAAAUAAACAUGAGGAUCACCCAUGUGGCGAAAGCCUAGGGAGAAGGCGGAAUGCUAA | – | – | 0.22 µM | 0.022 µM |
| AGGGAGUAAGGAUAUCGGAAAGGACACGAAAGUGACAAAGACGAGAAGGUACAUGAGGAUCACCCAUGUAAAAA | 0.0213 µM | 0.0201 µM | – | – |
| CCUCCAUCAUGAGGAUAUGGCACCUUAUUGGUGCCAGAAGGCAUGUCUCUUGACAUGAGGAUCACCCAUGUAAUAAAUUGGAGG | – | – | 1.15 µM | 0.109 µM |
| GACUGAUUACAGAAGGUGUAAGACAUGAGGAUCACCCAUGUGAUAUAGGGUAUAUUUGAAUAUAACAAGGAUAUGUAUAAAUCA | – | – | 0.102 µM | 0.0604 µM |
| AGGCCGCUACGCCGGCUUCACGCACAGGAUAUGCAGUUACAUGAGGAUCACCCAUGUGGCCAUGUGCAGAAGGGUGGUUCGCGA | – | – | 0.0395 µM | 0.0186 µM |
| UAUAUAUAGUAAGGAUAUGUAUUAAUUUUAUGAACAGAAGGUACUGACAUGAGGAUCACCCAUGUUUUAGUGUGGGCAUGUAGA | 0.0856 µM | 0.122 µM | – | – |
| CUAGCGGAUGUAGGAUAUCGGACUGUUUCAGUCUGAGAAGGACAUGAGGAUCACCCAUGUAUUGCUGCGUGAGUAGCACGCUAG | 0.0191 µM | 0.0302 µM | – | – |
| CGCUACAGCCAGAAGGACAUGAGGAUCACCCAUGUAGGAUAUGGGAGACGCAGUCCAGUGUAGAGAAACUACGCUACUGUAGCG | – | – | 0.504 µM | 0.216 µM |
| ACGUGACGGUGCGCGAGUGGACGGAGAAGGCAGACAUGAGGAUCACCCAUGUGAGCCUGCUAUUCUGAGGAUAUCCGUCCGCUC | 0.0388 µM | 0.257 µM | – | – |
| CGAUUUGUAGGAUAUGUAUGAGUAAUCCCUUUUUAUGAAGAACAUGAGGAUCACCCAUGUAGAAGGGCAUUGUA | 0.0196 µM | 0.0176 µM | – | – |
| CCCAUCGCAUGAGGAUAUGGUCAGCUUUGCUGACCAGAAGGCAUGUCAAUAGACAUGAGGAUCACCCAUGUAGUUAAGAUGGGA | – | – | 0.675 µM | 0.0492 µM |
| AUGUUGUCAGGAUAUCGUUAAUUUAGUUGUUUGUAUUAGUUCGAGAAGGGACAUGAGGAUCACCCAUGUUUGUA | 0.032 µM | 0.044 µM | – | – |
| UCCGAAUCGUAGAAGGGUGACAUGAGGAUCACCCAUGUGCAGCAGCCGUGAACGGCCAUGCUGCCACAGGAUAUACGAUGGAGU | – | – | 0.0411 µM | 0.0562 µM |
| CAUUAAUUCAUUAUAUUAAUUUUACAGGAUAUGUAACAUGAGGAUCACCCAUGUAUUCAAGGUUAACAGAAGGGUAUAUCUAGU | 0.0182 µM | 0.014 µM | – | – |
| GUAGCAUACAGAGGAUAUUCAAAACCGGAAACGGACAUGAGGAUCACCCAUGUGGCGAAAGCCUGGGAGAAGGCUGAAUGCUAC | – | – | 0.0286 µM | 0.0142 µM |
| CUGCUGGAGCUUUGCUUUAGUCGUACAUGAGGAUCACCCAUGUAGGAUAUGGUAGGCUUUGCUUACCAGAAGGAUAGAGUGGUC | 0.0935 µM | 0.0406 µM | – | – |
| AAUGGCAUAGAGAAGGCGCCGCAGCUCUUCCUCCCAUCCCAACGACAUGAGGAUCACCCAUGUAGCGAGGAUAUCUAUACCGUC | 0.00708 µM | 0.0125 µM | – | – |
